Source: paper PMC3243070 (European Journal of Medicinal Chemistry, 2011)

Experiments:
kidney FAR = conditions: cited from earlier work
[1] = biological target: T1, bovine folate binding protein (FBP) (Bos taurus, UniProt P02702)
Method in brief: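 Bovine milk FBP amide-coupled to a CM5 chip (9.5 ng/mm2). Ligands injected in HBS-EP at 30 µL/min (monovalent) or 50 µL/min (dendrimer conjugates). Chip regenerated with 10 mM glycine-HCl pH 2.5. Reference channel subtracted. kon and koff from Langmuir fits, with mass-transport effects checked. KD = koff/kon, averaged over ≥3 measurement sets per concentration with χ2 < 5.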

[2] = biological target: T1, bovine folate binding protein (FBP); conditions: SPR, earlier study; cited from earlier work

T1 sequence (P02702 20-241): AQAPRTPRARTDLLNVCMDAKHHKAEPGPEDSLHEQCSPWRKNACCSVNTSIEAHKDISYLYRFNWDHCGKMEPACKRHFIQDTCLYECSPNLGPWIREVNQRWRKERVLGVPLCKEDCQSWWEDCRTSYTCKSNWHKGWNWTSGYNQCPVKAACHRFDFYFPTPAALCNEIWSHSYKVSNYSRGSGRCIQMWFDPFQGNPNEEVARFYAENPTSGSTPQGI

Compound | Kd (kidney FAR) [µM] | affinity lower than that of FA ([1]; from the SPR KD values) | koff [1] [s⁻¹] | kon [1] [M⁻¹ s⁻¹] | Kd [2] [µM]
CN(Cc1cnc2nc(N)nc(N)c2n1)c1ccc(C(=O)N[C@@H](CCC(=O)O)C(=O)O)cc1 [MTX, methotrexate] | 0.02 to 0.1 | ≈ 2 fold | – | – | –
Nc1nc2ncc(CNc3ccc(C(=O)N[C@@H](CCC(=O)O)C(=O)O)cc3)nc2c(=O)[nH]1 [FA, folic acid] | ~0.001 | – | 0.012 | 1100 | 5
